The sample as a whole holds a higher share of hits than the screen did.
HUVEC prolif 384: blocks proliferation of human endothelial cells. HUVEC proliferation, CellTiter-Glo luminescence, 72 h; active compounds read low. viability, % at 10 µM (by protocol). hit rate 1.1% among 86,000. AID 648;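 active means viability at or below 30%; inactive means viability above 30%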;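 further: 100% = median luminescence of DMSO-only cell control wells on each plate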
bCat KO growth: beta-catenin-lacking colon tumor cell growth suppression | HCT116 beta-catenin knockout viability, CellTiter-Glo, 60 h; active compounds read low | viability, % at 10 µM | hit rate 1.5% among 140,000;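 active means viability at or under a set limit, the compound median less 4 SD, cut at about 6% in these data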;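 further: 0% = Hyamine 1622 control at 20 µM and 100% = untreated cell control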
Fibroblast inh: blocks proliferation of human lung fibroblasts; LL 47 human lung fibroblast viability, ATP luminescence; active compounds read low; viability, % at 10 µM; hit rate 1.1% among 85,000; AID 719;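 active means viability at or below 50% in the single dose screen; inactive means viability above 50%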;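 further: compound exposure lasted 72 h before the ATP readout; 100% = median luminescence of untreated cell-only wells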
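Material: Human LL 47 lung fibroblast cells | Input: 1,150 cells/well | Buffer or medium: IMEM plus 15% FBS | Compound dosing: 0.1% DMSO in all compound wells | Times: Overnight cell rest, 72 h compound treatment at 37 °C | Signal: CellTiter-Glo luminescence measuring cellular ATP | Measure: % viability versus median cells-only luminescence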
H69AR inhibit: growth inhibitors of human H69AR lung tumor cells; H69AR lung tumor viability, ATP luminescence, 72 h; active compounds read low; viability, % at 10 µM; hit rate 6% among 85,000; AID 598;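 active means viability at or below 40%; inactive means viability above 40%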;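 further: multidrug resistant small cell line overexpressing MRP-1 efflux transporter; 100% = mean luminescence of untreated control wells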
PTEN del growth: suppresses growth of cells with PTEN deletion; HCT116 PTEN-null viability, CellTiter-Glo, 60 h; active compounds read low; viability, % at 10 µM; hit rate 1.2% among 140,000; AID 827;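 active means viability at or below a set limit, 4 SD under the median of all tested compounds, cut at about 3.7% in these data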;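 further: PTEN knockout HCT116 line with beta catenin targeted HCT116 as companion control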
* marks the source's active call; other numbers are inactive results.

COCCN(CCOC)S(=O)(=O)c1ccc(C(=O)Nc2nnc(C)o2)cc1 was read as bCat KO growth 93 and PTEN del growth 102.
O=C(CSc1nnnn1C1CCCCC1)NCc1ccccc1 was read as HUVEC prolif 384 100, bCat KO growth 91, Fibroblast inh 101, H69AR inhibit 92 and PTEN del growth 88.
For Cc1cc(Oc2ccc(C#N)cc2)nc(NCc2ccccc2)n1 the results were HUVEC prolif 384 94, bCat KO growth 80, Fibroblast inh 94, H69AR inhibit 93 and PTEN del growth 81.
`CC(=O)Nc1nc(-c2ccccc2)nc(-c2ccccc2OC(C)=O)n1` gave HUVEC prolif 384 45, bCat KO growth 29, H69AR inhibit 24* and PTEN del growth 16.
O=C(CCl)Nc1cc(-c2ccccc2)nn1-c1ccccc1 was read as HUVEC prolif 384 14*, bCat KO growth 3.6*, Fibroblast inh 6.8*, H69AR inhibit 1.2* and PTEN del growth 2.5*.
`Nc1cccc2nc3ccccc3cc12` gave HUVEC prolif 384 4.2*, bCat KO growth 4.0*, Fibroblast inh 19*, H69AR inhibit 9.2* and PTEN del growth 3.2*.
Screening Cc1ccc(C(CC(=O)c2ccco2)SCCO)cc1 (stereo not drawn) returned bCat KO growth 5.5* and PTEN del growth 5.
Cc1ccc(S(=O)(=O)N(C)c2ccc(C(=O)N3CCN(Cc4ccc5c(c4)OCO5)CC3)cc2)cc1 was read as HUVEC prolif 384 91, bCat KO growth 14, Fibroblast inh 95, H69AR inhibit 25* and PTEN del growth 18.
O=[N+]([O-])c1cc(-c2nc(-c3ccncc3)no2)ccc1Cl was read as bCat KO growth 2.8* and PTEN del growth 2.3*.
Screening Cn1nc(CC(=O)NCc2cccc3ccccc23)c2ccccc2c1=O returned HUVEC prolif 384 99, bCat KO growth 58, Fibroblast inh 97, H69AR inhibit 34* and PTEN del growth 62.
Screening COc1ccc(-c2cc(C(=O)N3CC4(C)CC3CC(C)(C)C4)no2)cc1 (stereo not drawn) returned HUVEC prolif 384 86, bCat KO growth 44, Fibroblast inh 104, H69AR inhibit 83 and PTEN del growth 38.
Cc1nc([N+](=O)[O-])c(Sc2nc3ccccc3[nH]2)n1Cc1ccccc1 was read as bCat KO growth 11 and PTEN del growth 16.
`COc1cc2c(cc1NC(=S)Nc1cccc(C(F)(F)F)c1)oc1ccccc12` gave HUVEC prolif 384 45, bCat KO growth 71, Fibroblast inh 99, H69AR inhibit 30* and PTEN del growth 39.
`CCn1c(=N)n(CC(O)COc2cccc(C)c2)c2ccccc21` (stereo not drawn) gave HUVEC prolif 384 87, bCat KO growth 32, Fibroblast inh 72, H69AR inhibit 76 and PTEN del growth 40.
For O=C(CC1CS(=O)(=O)CC1CC(=O)Oc1ccccc1F)Oc1ccccc1F (stereo not drawn) the results were bCat KO growth 106 and PTEN del growth 98.
Screening Cc1ccc(/C=C/C(=O)c2ccccc(=O)c2O)c(C)c1 returned bCat KO growth 4.2* and PTEN del growth 6.
For COc1ccccc1-c1c(C(F)(F)F)oc2cc(OCC(=O)Nc3ccccc3C(F)(F)F)ccc2c1=O the results were bCat KO growth 87 and PTEN del growth 84.
For O=C(Nc1ccc(N2CCN(C(=O)c3ccco3)CC2)c(Cl)c1)c1cc2ccccc2o1 the results were HUVEC prolif 384 7.9*, bCat KO growth 2.8*, Fibroblast inh 43*, H69AR inhibit 37* and PTEN del growth 3.2*.
Screening C/C(=C\C(=O)O)C12CC3CC(CC(C3)C1)C2 returned HUVEC prolif 384 100, bCat KO growth 100, Fibroblast inh 106, H69AR inhibit 106 and PTEN del growth 100.
CCOC(=O)c1c(C)[nH]c(C(=O)OCC(=O)Nc2cc(C)ccc2OC)c1C was read as HUVEC prolif 384 31, bCat KO growth 2.2*, Fibroblast inh 23*, H69AR inhibit 16* and PTEN del growth 13.
CN(C)S(=O)(=O)c1ccc(N2CCCC2)c(C(=O)Nc2nc(-c3cc(F)ccc3F)cs2)c1 was read as bCat KO growth 77 and PTEN del growth 51.
`O=c1cc(-c2c(F)c(F)c(F)c(F)c2F)oc2c(F)c(F)c(F)c(F)c12` gave HUVEC prolif 384 1.6*, bCat KO growth 1.6*, Fibroblast inh 17*, H69AR inhibit 1.0* and PTEN del growth 1.5*.
`COC(=O)CCC(=O)NC(=S)Nc1cc(Cl)ccc1Cl` gave bCat KO growth 81 and PTEN del growth 75.
`NC(=O)c1c(NC(=O)c2ccccc2)sc2c1CCc1ccccc1-2` gave HUVEC prolif 384 80, bCat KO growth 80, Fibroblast inh 68, H69AR inhibit 26* and PTEN del growth 58.
For Cc1n[nH]c(C)c1N1C(=O)c2cccc3c(Br)ccc(c23)C1=O the results were HUVEC prolif 384 71, bCat KO growth 4.8*, Fibroblast inh 93, H69AR inhibit 95 and PTEN del growth 57.
Screening Cc1cc(C)c2nc(SCC#N)cc(C)c2c1 returned HUVEC prolif 384 83, bCat KO growth 53, Fibroblast inh 83, H69AR inhibit 24* and PTEN del growth 59.
`COc1cc2c(=O)n(Cc3ccccc3)c(=O)n(CC(=O)C(C)(C)C)c2cc1OC` gave HUVEC prolif 384 84, Fibroblast inh 95 and H69AR inhibit 90.
Cc1ccc(S(=O)(=O)N(Cc2ccc(Cl)cc2)c2ccccc2C(=O)NCc2ccco2)cc1 was read as bCat KO growth 56 and PTEN del growth 44.
For C=C(C)CNC(=S)NNC(=O)c1ccc(Br)cc1 the results were bCat KO growth 85 and PTEN del growth 90.
For O=C(Nc1cccnc1)c1c(O)c2cccc3c2n(c1=O)CC3 the results were HUVEC prolif 384 103, bCat KO growth 99, Fibroblast inh 100, H69AR inhibit 15* and PTEN del growth 91.
CNc1ccc(/C=C2\COc3ccccc3C2=O)cc1[N+](=O)[O-] was read as HUVEC prolif 384 74, bCat KO growth 89, Fibroblast inh 96, H69AR inhibit 16* and PTEN del growth 76.
For CCOC(=O)C1=C(Cc2ccc(Cl)cc2)C(=O)c2ccccc2C1=O the results were HUVEC prolif 384 21*, bCat KO growth 69, Fibroblast inh 75, H69AR inhibit 1.9* and PTEN del growth 76.
Screening O=C(CSc1nnc2c3ccccc3c3ccccc3c2n1)Nc1ccccc1 returned bCat KO growth 38 and PTEN del growth 35.
For Cc1cc(=O)[nH]c2c1cnn2Cc1ccccc1 the results were HUVEC prolif 384 102, bCat KO growth 87, Fibroblast inh 100, H69AR inhibit 101 and PTEN del growth 90.
For CCOC(=O)C1=C(C(F)(F)F)Nc2ncnn2C1c1cc(OC)ccc1OC (stereo not drawn) the results were bCat KO growth 86 and PTEN del growth 93.
For CCOc1ccc(-n2nc3c(-n4ncc(C#N)c4N)nnc(C)c3c2C)cc1 the results were HUVEC prolif 384 99, Fibroblast inh 96 and H69AR inhibit 93.
For C/C=C/C(=O)OCC(=O)Nc1nc2ccc(C)cc2s1 the results were HUVEC prolif 384 94, bCat KO growth 94, Fibroblast inh 101, H69AR inhibit 29* and PTEN del growth 85.

Compound activity deposited in PubChem by SRMLSC.
